# How the values were obtained:
# [1] = target: Glucagon receptor (Rattus norvegicus) (UniProt P30082); test: Antagonist activity at rat GCGR assessed as inhibition of glucagon-induced cAMP production
# [2] = Kinetic solubility of the compound at pH 6.5; format: physicochemical; conditions: buffer, read-out: Kinetic_solubility
# [3] = Cytotoxicity against human THLE cells after 72 hrs; format: cell-based; conditions: thle
# In short: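 Transformed human liver epithelial (THLE) cells were exposed to compound for 72 h. Cytotoxicity was read as cellular ATP depletion and reported as the concentration predicted to kill 50% of cells.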
# [4] = test system: Rattus norvegicus; test: Oral bioavailability in Wistar-Han rat at 5 mg/kg; format: ADME, organism-based; conditions: in vivo
# In short: (§1)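 Wistar-Han rats were dosed at 1 mg/kg i.v. and 5 mg/kg p.o.; pharmacokinetic parameters were derived from the plasma profiles.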
# [5] = Permeability across low transporter-containing MDCK2 cells; format: ADME, cell-based, Canis lupus familiaris, MDCK-II; conditions: dog, MDCK; read-out: permeability
# [6] = Plasma concentration in Wistar-Han rat at 1 mg/kg, iv after 11 mins; format: ADME, organism-based; set-up: dose 1 mg/kg, route intravenous
# In short: (§2)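 Wistar-Han rats received compound or vehicle i.v. at t = 0 (1, 10 or 30 mg/kg), then a 3 µg/kg i.v. glucagon bolus at 15 min. Blood glucose was sampled at 0, 10, 26, 32, 50 and 80 min, and compound plasma levels were measured. n = 6 rats per dose group.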
# [7] = test system: Rattus norvegicus; test: Volume of distribution at steady state in Wistar-Han rat at 1 mg/kg, iv and 5 mg/kg, po; format: ADME, organism-based; conditions: in vivo
# In short: as §1
# [8] = Plasma concentration in Wistar-Han rat at 10 mg/kg, iv after 11 mins; format: ADME, organism-based; set-up: dose 10 mg/kg, route intravenous
# In short: as §2
# [9] = test system: Rattus norvegicus; test: Antidiabetic activity in Wistar-Han rat assessed as reduction in glucagon-induced blood glucose excursion at 10 mg/kg, iv after 11 mins; format: functional; set-up: scale not given: the % may be the effect or the level left
# In short: as §2
# [10] = test system: Rattus norvegicus; test: Half life in Wistar-Han rat at 1 mg/kg, iv and 5 mg/kg, po; format: ADME, organism-based; conditions: in vivo
# In short: as §1
# [11] = test system: Rattus norvegicus; test: Antidiabetic activity in Wistar-Han rat assessed as reduction in glucagon-induced blood glucose excursion at 30 mg/kg, iv after 11 mins; format: functional; set-up: scale not given: the % may be the effect or the level left
# In short: as §2
# [12] = test system: Rattus norvegicus; test: Antidiabetic activity in Wistar-Han rat assessed as reduction in glucagon-induced blood glucose excursion at 1 mg/kg, iv after 11 mins; format: functional; set-up: scale not given: the % may be the effect or the level left
# In short: as §2
# [13] = Lipophilicity, log D of the compound in octanol-phosphate buffer at pH 7.4; format: physicochemical; conditions: octanol/phosphate buffer, read-out: logD
# In short: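 Shake-flask partition between octanol and buffer at pH 7.4.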
# [14] = target: T1, Gastric inhibitory polypeptide receptor (Homo sapiens, UniProt P48546); test: Displacement of [125I]GIP from human GIPR
# T1 sequence (P48546 whole entry): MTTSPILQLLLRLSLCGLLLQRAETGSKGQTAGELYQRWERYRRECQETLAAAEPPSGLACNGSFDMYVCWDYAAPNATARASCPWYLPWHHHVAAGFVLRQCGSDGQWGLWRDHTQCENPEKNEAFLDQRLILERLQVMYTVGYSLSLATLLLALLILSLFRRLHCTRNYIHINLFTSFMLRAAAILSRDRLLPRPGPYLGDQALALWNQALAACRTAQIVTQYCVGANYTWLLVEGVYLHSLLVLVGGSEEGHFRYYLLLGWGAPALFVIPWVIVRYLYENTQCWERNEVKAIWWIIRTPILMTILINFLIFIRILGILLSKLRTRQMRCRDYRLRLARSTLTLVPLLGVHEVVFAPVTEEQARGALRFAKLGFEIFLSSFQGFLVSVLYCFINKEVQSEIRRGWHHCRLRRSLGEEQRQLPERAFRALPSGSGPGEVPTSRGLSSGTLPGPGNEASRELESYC
# [15] = target: Glucagon receptor (Homo sapiens, UniProt P47871); test: Displacement of [125I]Glucagon-Cex from human GCGR
# Sequence of Glucagon receptor (P47871 whole entry): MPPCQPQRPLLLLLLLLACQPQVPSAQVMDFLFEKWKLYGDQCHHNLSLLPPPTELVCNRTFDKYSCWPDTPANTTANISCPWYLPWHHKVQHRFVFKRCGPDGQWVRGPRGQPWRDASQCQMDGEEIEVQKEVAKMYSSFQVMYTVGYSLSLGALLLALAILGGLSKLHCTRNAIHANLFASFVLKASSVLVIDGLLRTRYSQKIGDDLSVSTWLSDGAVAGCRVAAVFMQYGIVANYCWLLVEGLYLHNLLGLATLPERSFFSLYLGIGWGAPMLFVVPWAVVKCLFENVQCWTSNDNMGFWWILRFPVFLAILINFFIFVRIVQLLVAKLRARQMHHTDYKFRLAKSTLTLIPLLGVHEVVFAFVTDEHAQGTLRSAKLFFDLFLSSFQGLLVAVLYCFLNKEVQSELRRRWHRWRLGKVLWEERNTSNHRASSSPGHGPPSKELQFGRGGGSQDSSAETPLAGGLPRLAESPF
# In short: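 Displacement of [125I]glucagon-Cex from membranes containing the human glucagon receptor, run with 0.2% BSA. Values are geometric means of n ≥ 2 determinations.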
# [16] = Plasma concentration in Wistar-Han rat at 30 mg/kg, iv after 11 mins; format: ADME, organism-based; set-up: dose 30 mg/kg, route intravenous
# In short: as §2
# [17] = Apparent intrinsic clearance in rat liver microsomes; format: ADME, Microsome; conditions: read-out: CLH
# [18] = target: Glucagon-like peptide 1 receptor (Homo sapiens, UniProt P43220); test: Displacement of [125I]GLP-1 from human GLP1R
# Sequence of Glucagon-like peptide 1 receptor (P43220 whole entry): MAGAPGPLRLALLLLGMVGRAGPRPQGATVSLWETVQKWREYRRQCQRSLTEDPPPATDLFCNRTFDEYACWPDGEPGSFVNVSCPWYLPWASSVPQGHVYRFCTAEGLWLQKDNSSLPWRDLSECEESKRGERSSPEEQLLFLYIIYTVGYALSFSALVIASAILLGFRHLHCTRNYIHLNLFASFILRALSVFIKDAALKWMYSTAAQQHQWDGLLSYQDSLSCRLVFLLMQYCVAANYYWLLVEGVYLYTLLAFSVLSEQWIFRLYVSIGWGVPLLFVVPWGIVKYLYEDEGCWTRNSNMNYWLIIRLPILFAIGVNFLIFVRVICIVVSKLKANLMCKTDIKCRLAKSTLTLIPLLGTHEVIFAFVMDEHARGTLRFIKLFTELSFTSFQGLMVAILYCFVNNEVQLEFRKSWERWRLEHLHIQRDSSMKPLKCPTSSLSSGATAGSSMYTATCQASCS
# In short: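 Displacement of [125I]GLP-1 from membranes expressing the human GLP-1 receptor.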
compound,measurement,setting,value
"O=C(O)CCNC(=O)c1ccc(C(Nc2cnn(-c3ccc(C(F)(F)F)cc3)c2)C2CCCC2)cc1 (single isomer, unassigned; (+))",Kb,[1],2.34 µM
same,solubility kinetic,[2],320 µM
same,IC50,[3],235 µM
same,F,[4],2%
same,Papp,[5],6.34 ×10⁻⁶ cm/s
same,concentration at 11 min,[6],300 ng/mL
same,Vdss,[7],1.27 L/kg
same,concentration at 11 min,[8],2280 ng/mL
same,Activity,[9],20%
same,t1/2,[10],24 min
same,Activity,[11],24%
same,Activity,[12],12%
same,logD,[13],2.27
same,Ki,[14],0.152 µM
same,Ki,[15],0.009 µM
same,concentration at 11 min,[16],21000 ng/mL
same,CLint scaled,[17],< 25 mL/min/kg
same,Ki,[18],3.34 µM

# Reference: ChEMBL document CHEMBL1933020, “A novel series of glucagon receptor antagonists with reduced molecular weight and lipophilicity” (Bioorg Med Chem Lett, 2012)
